Measured values as given in ChEMBL document CHEMBL1144493, “Synthesis and biological evaluation of dihydrofuran-fused perhydrophenanthrenes as a new anti-influenza agent having novel structural characteristic” (Bioorg Med Chem, 2007).
Active and inactive are the calls of the source. The rule behind the calls is not given here.

Experiments:
Influenza A virus [1] = assay: Antiviral activity against influenza A virus A/NWS/33 (H1N1) at 100 uM; type: functional, organism-based
In short: (§1)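 PBS-washed confluent MDCK monolayers were inoculated with virus in serum-free MEM and adsorbed for 45 min at room temperature. They were then cultured in agar medium with drug at 100 µM or 1% DMSO as control. Results are percent of control, mean ± SD of three experiments. Drug stocks were in DMSO, final DMSO <1%.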

Influenza A virus [2] = assay: Anti-influenza activity against influenza A virus A/Aichi/2/68 in MDCK cells administered at 100 uM within 1 hrs post infection; type: functional, organism-based
In short: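 MDCK cells were infected with A/Aichi/2/68 (H3N2) under drug-free conditions and then given drug at 100 µM after delays of 0–10 h at 37 °C. The paper describes a one-step growth design at MOI 5 PFU/cell with 1-h drug treatment. Virus yield was measured by plaque titration after 24 h total, as % of 1% DMSO control, mean ± SD of three experiments.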

Influenza A virus [3] = assay: Antiviral activity against influenza A virus A/USSR/92/77 (H1N1) at 100 uM; type: functional, organism-based; in short: as §1
Influenza A virus [4] = assay: Antiviral activity against influenza virus A virus A/PR/8/34 (H1N1) at 100 uM; type: functional, organism-based; in short: as §1
Influenza B virus [5] = assay: Antiviral activity against influenza B virus B/Lee at 100 uM; type: functional, organism-based; in short: as §1
Influenza A virus [6] = assay: Inhibition of influenza A virus A/Aichi/2/68 proliferation in MDCK cells at 10 uM relative to control; type: functional; set-up: scale not given: the % may be the effect or the level left
MDCK = assay: Cytotoxicity against MDCK cells at 100 uM by MTT assay; type: cell-based, Canis lupus familiaris; details: dog
In short: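 Subconfluent MDCK cells (10⁴ cells/well) were exposed for 24 h to compound at 100 or 200 µM in MEM with 2% FBS; control was 1% DMSO. MTT was then added and OD read at 570 nm. Values are mean ± SD of three measurements.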

Influenza B virus [7] = assay: Antiviral activity against influenza B virus B/Singapore/222/79 at 100 uM; type: functional; in short: as §1
Influenza A virus [8] = assay: Inhibition of influenza A virus A/Aichi/2/68 virus proliferation in MDCK cells; type: functional, organism-based

Compound: N#C[C@]12CCC3(OCCO3)C3=CO[C@H](Cc4cc(OC(F)(F)F)ccc41)[C@@H]32
- Activity (Influenza A virus [1]): Active
- Activity (Influenza A virus [2]): Active
- Activity (Influenza A virus [3]): Active
- Activity (Influenza A virus [4]): Active
- Activity (Influenza B virus [5]): Active
- Activity (Influenza A virus [6]): 30%
- Activity (MDCK): Not Active
- Activity (Influenza B virus [7]): Active
- Activity (Influenza A virus [8]): Dose-dependent effect

Compound: CC(C)C(Oc1ccc2c(c1)C[C@H]1OC=C3[C@H]1[C@@]2(C#N)CCCC31OCCO1)(C(C)C)C(C)C
- Activity (Influenza A virus [1]): Active
- Activity (Influenza A virus [3]): Active
- Activity (Influenza A virus [4]): Active
- Activity (Influenza B virus [5]): Active
- Activity (Influenza A virus [6]): 30%
- Activity (MDCK): Not Active
- Activity (Influenza B virus [7]): Active
- Activity (Influenza A virus [8]): Dose-dependent effect
